# Hits are enriched below; roughly 2.2% of the tested compounds scored in any of these assays.
# FLuc stim CS – affects firefly luciferase, flagging false hits in luciferase stimulation screens; P08659; ATPlite luciferase biochemical, luminescence, 10 min; 0 = ATP-free wells, 1 = DMSO control; activation factor at 10 µM; 200,000 tested, under 10 active;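 active = luciferase activation factor, scaled between plate controls, of at least 2 with compound at 10 µM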
#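 System: Luciferase/luciferin detection reagent, cell-free biochemical luciferase assay | Medium: PBS buffer for ATP | Dosing: Test compounds dosed from 2 mM stocks in 100% DMSO | Timing: 10 min at ambient temperature | Signal: Luminescence measurement of luciferase light output | Evaluation: Luciferase activation, seen as luminescence increase over controls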
# PKD1 inh – blocks activity of human protein kinase D1; Q15139; PKD1 kinase fluorescence polarization assay; hit rate 0.056% among 200,000; inhibition, % (test concentration not listed); in the data active = inhibition above about 50%
# TRAIL sens C8 – sensitizes caspase-8 expressing cells to TRAIL; NB7+C8 cells + TRAIL, ATPlite viability luminescence; inhibition (viability loss, TRAIL sensitization), % at 10 µM; hit rate 1% among 360,000; AID 624354;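 active = compounds causing at least 50% loss of cell viability in the single-dose screen, relative to plate controls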
# Wee1 stabilizer – human Wee1 degradation inhibition, primary screen; HeLa Luc-Wee1K328M stability, luciferase luminescence; 100% = proteasome inhibitor MG132 effect; AID 1321; hit rate 1.2% among 220,000; reporter increase, % at 5 µM; P30291;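 active = activation above the mean of all tested compounds plus 3 SD, set per screening run, cut at about 8.8% in these data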;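 also: cells exposed to compound for 20 h before luminescence read; 0% = DMSO alone and 100% = MG132 at 30 µM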
# PPC-1+TRAIL kill – PPC-1 cancer cell killing with TRAIL present; PPC-1 cells + TRAIL, ATPLite viability luminescence; cell killing (% activity), % at 4 µM or 5 µM; hit rate 0.41% among 220,000;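 active = cell killing above 50% in the first pass at 4 µM, then a duplicate retest at 5 µM averaging 50% or more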;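 also: plate controls were cells with TRAIL plus DMSO for no effect and medium-only wells lacking cells for full effect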
# FLuc inh counter – counter-screen for luciferase assay inhibitors: firefly luciferase inhibition; hit rate 1.5% among 200,000; inhibition, % at 10 µM; AID 1006; ATPLite firefly luciferase biochemical luminescence, 10 min; P08659;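 active = inhibition above about 50% when tested at 10 µM, limit read from the data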
# PPC1 cytotox – PPC-1 cell cytotoxicity; shares compounds with PPC-1+TRAIL kill; PPC-1 viability, ATPlite luminescence, overnight; cytotoxicity, % at 5 µM; hit rate 50% among 1,200;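 active = reconfirmed compounds whose average cytotoxicity reaches 50% or more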;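 also: 0% = DMSO-treated cells and 100% = wells holding medium but no cells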
# Starred values were filed as active, the others as inactive; / = not tested or not shown.
SMILES,FLuc stim CS,PKD1 inh,TRAIL sens C8,Wee1 stabilizer,PPC-1+TRAIL kill,FLuc inh counter,PPC1 cytotox
O=C(COc1ccc(Cl)cc1Cl)Nc1ccc(Cl)cn1,0.1,-4.9,64.7*,5.6,59.4*,85.7*,59.4*
Cn1c(CNC(=O)Cc2ccc3c(c2)OCO3)nnc1SCc1ccccc1,1,-4.4,-0.9,5.7,-11.1,-3.4,7.9
O=c1c2ccccc2cnn1-c1nc2ccccc2[nH]1,0,0.8,94.3*,-4.5,94.0*,97.6*,93.8*
CCn1cc(CNCc2c(C(=O)N3CCCCC3)nc3c(C)cccn23)cn1,1.1,4.9,-1.1,-1.4,11.6,-5.3,/
CCOC(=O)c1ccccc1NC(=O)C1CCCO1 (stereo not given),/,/,-7.4,/,/,/,/
Cc1ccc2nc(Cl)c(/C=N/Nc3ccc(C(=O)O)cc3)cc2c1,/,/,78.5*,8.7,87.5*,/,87.4*
O=C(NC(=O)c1ccccc1O)c1ccc2c(c1)CCO2,/,/,74.4*,1.8,68.7*,/,67.6*
Cn1ccnc1C1CCCCN1C(=O)c1cc(COc2ccc(F)cc2F)on1 (stereo not given),/,/,-11.4,-1.7,5.4,/,/
Cc1nn(-c2ccccc2)c(N)c1N=Nc1ccccc1,0.9,-4.4,28.8,2.5,11.4,10.4,/
O=C(O)c1ccc(COc2ccc(CO)cc2Cl)cc1,0.8,-20.1,1.9,-0.6,-16.7,19.6,/
CCc1ccc(/C=N/NC(=O)c2ccccn2)cc1,/,/,82.4*,-2.0,72.5*,/,71.1*
O=C(Nc1cccnc1)c1cccc(S(=O)(=O)Nc2cccc(Cl)c2)c1,/,/,10.5,/,/,/,/
Cc1cc(NC(=S)N(Cc2ccc(Br)cc2)Cc2ccc(C(=O)O)cc2)ccc1Cl,1,-4.9,4.1,0.9,16.5,-2.0,/
Cn1c(-c2ccccc2)cc(=O)c2ccccc21,1,-5.2,17.9,1.7,10.0,-0.8,/
CC(C)NC(=O)COC(=O)c1cc(F)c(F)cc1Cl,1,0.9,0.2,2.7,9.5,-1.3,14.6
COc1ccccc1NC(=O)c1ccc(CS(=O)(=O)c2ccc(C)cc2)cc1,1,5.3,5.9,-1.5,11.0,-0.6,/
COC(=O)c1c(NC(=O)c2ccccc2)sc2c1CC(C)(C)NC2(C)C,1.1,1.7,12.8,-0.6,16.2,-5.4,/
Clc1ccc2nc(N3CCCCC3)[nH]c2c1,0.6,-12.4,47.7,3.8,28.6,39.1,/
O=C(O)/C=C/c1ccc2ccccc2n1,1,-4.5,-0.3,-1.5,19.5,-4.4,/
CCOc1ccc2oc(C(=O)N3CCN(c4ccccc4OCC)CC3)c(C)c2c1,/,/,-1.7,/,/,/,/
CC1(C)Cc2nc3sc4c(SCC(=O)O)ncnc4c3cc2CO1,/,/,75.9*,-0.6,71.4*,/,74.8*
CCN(CC)CCn1nc2c3c(cccc3c1=O)-c1ccccc1-2,0.9,-1.3,12.9,-1.2,20.0,5.9,18.3
Cc1ccc2c(Cl)c(C(=O)NCCCN3CCOCC3)sc2c1,/,/,-9.4,/,/,/,/
O=C(NC1CC1)c1sc2cc([N+](=O)[O-])ccc2c1Cl,0.9,-1.3,15.8,1.2,4.8,7.2,/
CCOc1ccc(N2C(=O)CC(SCCN)C2=O)cc1 (stereo not given),0.4,-11.8,13.8,5.0,11.2,56.8*,10.8
SMILES,FLuc stim CS,PKD1 inh,TRAIL sens C8,Wee1 stabilizer,PPC-1+TRAIL kill,FLuc inh counter,PPC1 cytotox
Cc1ccc(C(=O)O/N=C/c2c(N3CCOCC3)n(C)c3ccccc23)cc1,1,-11.0,-3.4,-0.1,39.6,-2.3,19.3
CCOc1ccccc1N1CCN(C(=O)C2c3ccccc3Oc3ccccc32)CC1,1.1,-6.1,14.5,0.2,2.8,-8.8,-6.7
Cc1nc2cc(NCc3nc4ccccc4n3Cc3ccccc3)ccc2n1C,0.1,-5.4,17.6,1.9,60.9*,86.6*,63.3*
COCC(C)Nc1ncnc2c1cnn2-c1ccc(Cl)cc1 (stereo not given),0.7,-6.9,20.7,6.8,/,32.9,/
CC(C)c1nc(NCC2CCCO2)c(C#N)c2c1COC(C)(C)C2 (stereo not given),1,-14.5,-11.9,-1.9,-2.4,-4.5,-7.0
COc1ccc([N+](=O)[O-])c(C=CC(=O)c2ccccn2)c1,/,/,27.4,/,/,/,/
NC(Cc1ccc(F)cc1)c1csc(Nc2cc(Oc3ccccc3)ncn2)n1 (stereo not given),/,/,31.3,/,/,/,/
